The values that follow come from PubChem BioAssay.

Assay [1] is described as follows: S. cerevisiae growth inhibition in permissive medium (OD615), pilot counter-assay for S. cerevisiae lifespan shortening project, permissive growth control (AID 705;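 active means growth inhibition above 25% in both replicates, a cutoff set 3 SD above the mean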). To be noted: OD615, 24 h, at 10 µM, active compounds read high. The gist of the method:
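System – S. cerevisiae with engineered DeaD lifespan system · Buffer or medium – SC raffinose/galactose permissive medium · Schedule – cells pre-grown 4 h, then 24 h compound exposure, 30 °C humidified · Technique – culture turbidity as optical density at 615 nm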

A short description of assay [2]: S. cerevisiae growth inhibition in restrictive medium, OD615, pilot screen, restrictive growth control, yeast lifespan reduction project (AID 706;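 active means growth inhibition above a set limit, 3 SD over mean compound inhibition, in both replicates, cut at about 43% in these data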;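 further: modified DeaD lifespan yeast strain shifted to restrictive glucose medium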). Conditions: OD615, 48 h, at 10 µM, active compounds read high. The gist of the method: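 Material: engineered S. cerevisiae DeaD strain / Medium: glucose-based CSMM-D restrictive medium / Compound: single dose of 10 µM compound final, 0.25% DMSO / Timing: 4 h pre-incubation, 48 h exposure at 30 °C / Technique: OD615 absorbance reading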

Assay [3] in a line: doxorubicin toxicity protection in MRP-1 cells – H69AR cells, CellTiter-Glo, duplicate, MRP-1 activator project, pilot screen (AID 807;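 active means viability increase at or above a cutoff of the median across tested compounds plus 3 SD, cut at about 8.5% in these data, passing the limit was not always enough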;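 further: compound pretreatment 18-22 h then 72 h combined with doxorubicin; 0% = doxorubicin alone and 100% = vehicle without doxorubicin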). Conditions: H69AR viability with doxorubicin, CellTiter-Glo luminescence; at 10 µM; active compounds read high.
A short description of assay [4]: viability of HCT116 without oncogenic beta-catenin – human colon tumor cells, pilot screen (AID 823;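 active means cell viability at or below a set limit in both duplicate runs, the limit being the all-compound median minus 4 SD, cut at about 23% in these data, passing the limit was not always enough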;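 further: 0% = wells killed by 20 µM Hyamine and 100% = untreated DMSO cell wells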). Conditions: HCT116 beta-catenin knockout viability, CellTiter-Glo, 60 h; at 10 µM; active compounds read low. Background: Cellular ATP, detected with luciferase, serves as a proxy for viable cell number.
The nature of assay [5]: viability of PTEN-null HCT116 cells – cell-based, HCT116 clonal line, CellTiter-Glo, pilot screen (AID 824;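 active means viability at or below 27.92% in each of two runs, the all-compound median minus 4 SD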;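 further: 0% = 20 µM Hyamine control and 100% = vehicle cell control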). To be noted: HCT116 PTEN-deleted viability, 60 h, at 10 µM, active compounds read low.
Assay [6] is described as follows: RAM pathway blockade in budding yeast – dse1pr::URA3 reporter, 5-FOA selection, pilot screen (AID 869).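 Further: 0% = DMSO wells with no growth and 100% = 10 µM 1-NA-PP1 with full growth; RAM network block rescues cells from 5-FOA so hits raise OD615 growth.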 Conditions: S. cerevisiae dse1pr::URA3 5-FOA growth, OD615, 2 d; at 10 µM; active compounds read high; strain carries analog-sensitive mutant Cbk1 kinase.
The nature of assay [7]: RAM signaling pathway blockade in yeast – S. cerevisiae, Pdr1DBD-CYC8 efflux-inhibited sensitized strain, primary screen (AID 1298;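 active means RAM network inhibition above 8.4% in each of two replicates, 3 SD over the compound average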;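 further: 0% = DMSO untreated cells without growth and 100% = 10 µM 1-NA-PP1 full growth; higher means more yeast growth rescued from 5-FOA killing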). Conditions: S. cerevisiae cbk1-as DSE1-URA3 strain, 5-FOA growth OD615, 2 d; at 50 µM; active compounds read high.

For orientation: viability means a read-out of living cells in per cent, often relative to untreated cells. As a reminder, the inhibition is the drop in the measured response relative to a control, in per cent.

Unmarked numbers belong to inactive results. Inconclusive results are not listed. Calls of active or inactive are those of the source.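 How the source made its calls, unless noted: active means inhibition over a set limit, the all-compound mean plus 3 SD, in both replicate runs; inconclusive means over that limit in just one replicate run; inactive means at or under that limit in both runs.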

On to `COc1ccccc1NC(=O)C1CCCN(S(=O)(=O)c2cnc[nH]2)C1` (stereo unspecified), for which the results for the growth inhibition in assay [1] and in assay [2] were 1.64% and -3.54%, respectively. Further, the viability increase in assay [3] was -0.26%. Besides, the values for the viability in assay [4] and in assay [5] were 97% and 95.5%, respectively. In addition, in assay [6], the inhibition is 0.53%. In assay [7], the RAM network inhibition was 0.84%.

Turning to `CCCCCCNS(=O)(=O)c1nc2nc(C)cc(C)n2n1`, the growth inhibition is -15.4% in assay [1] and -13.1% in assay [2]. Besides, the viability increase in assay [3] is 2.63%. For the same compound, the viability in assay [4] and in assay [5] was 104% in each case. Moreover, the inhibition in assay [6] was 1.35%. For the same compound, in assay [7], the RAM network inhibition is 1.21%.

Take `Cc1nc(Sc2nnnn2-c2ccccc2)c(C#N)c(C)c1C`: the results for the growth inhibition in assay [1] and in assay [2] were -13.8% and -9.12%, respectively. The viability increase in assay [3] was -2.52%. Moreover, the viability is 108% in assay [4] and 97% in assay [5]. The inhibition in assay [6] was 2.97%. The RAM network inhibition in assay [7] was 9.98%.

For the compound `Cc1c(C(=O)OC2CCCC2)[nH]c2c1C(=O)CC(c1ccco1)C2` (stereo unspecified), the growth inhibition in assay [1] was -6.06%; in assay [2] it was -12.3%. In addition, the viability increase in assay [3] is -5.41%. The results for the viability in assay [4] and in assay [5] were 15.4% (active) and 17.7% (active), respectively. Also, in assay [6], the inhibition was 1.86%. Further, the RAM network inhibition in assay [7] was 0.11%.

In the case of `COC(=O)C1C2C=CC3(CN(c4cccc(Cl)c4)C(=O)C13)O2` (stereo unspecified), the growth inhibition was -11.2% in assay [1] and -8.25% in assay [2]. For the same compound, the viability increase in assay [3] was -1.38%. For the same compound, the viability in assay [4] is 107%; in assay [5], 99.5%. In addition, in assay [6], the inhibition is 1.06%. Moreover, the RAM network inhibition in assay [7] was 5.74%.

Consider `COCCNC(=O)c1cc(-c2ccccc2OC)on1`, for which the growth inhibition in assay [1] is 5.14%; in assay [2], 11.4%. The viability increase in assay [3] is -5.78%. Besides, the values for the viability in assay [4] and in assay [5] were 62.3% and 55.5%, respectively. The inhibition in assay [6] is -0.05%. The RAM network inhibition in assay [7] is 2.09%.

Regarding `CCOC(=O)N1CCC(NC(=O)C2CCN(Cc3nc(-c4ccc(CC)cc4)oc3C)CC2)CC1`, the growth inhibition in assay [1] is -8.25%; in assay [2], -7.78%. In addition, the viability increase in assay [3] is -1.2%. For the same compound, the viability in assay [4] was 84.2%; in assay [5], 85.9%. Moreover, the inhibition in assay [6] is 0.435%. Besides, in assay [7], the RAM network inhibition was 0.29%.

As to `O=NC1=C(c2c(O)[nH]c3ccccc23)CCCC1`, the growth inhibition in assay [1] was -3.26%; in assay [2], -12%. The viability increase in assay [3] was -5.46%. Besides, the viability in assay [4] is 91%; in assay [5], 93.9%. In assay [6], the inhibition was 1.6%. Also, the RAM network inhibition in assay [7] was 4.71%.

With `N#CCC(=O)Nc1ccccc1C(=O)O`, the growth inhibition is -4.9% in assay [1] and 0.025% in assay [2]. The viability increase in assay [3] was -2.8%. Moreover, the viability in assay [4] is 94.8%; in assay [5] it was 97%. Further, the inhibition in assay [6] is 0.695%. In addition, the RAM network inhibition in assay [7] was -0.92%.

In the case of `COc1ccccc1OCC(=O)N(Cc1nc(-c2ccc(Cl)cc2)no1)C(C)C`, the results for the growth inhibition in assay [1] and in assay [2] were -16.3% and -10.6%, respectively. Also, the viability increase in assay [3] was 2.37%. For the same compound, the viability in assay [4] is 84.7%; in assay [5], 82.5%. The inhibition in assay [6] was 1.4%. In assay [7], the RAM network inhibition was 6.52%.

For `Cc1cc(N2CCN(C3CCCCC3)CC2)nc2cccc(O)c12`, the figures for the growth inhibition in assay [1] and in assay [2] were -7.5% and -31.3%, respectively. The viability increase in assay [3] was -4%. In addition, the viability was 61% in assay [4] and 62.8% in assay [5]. Further, in assay [6], the inhibition is 2.71%. Besides, the RAM network inhibition in assay [7] is 4.45%.

In the case of `Cc1ccc2oc(=O)c3cnn(CC(=O)NCCN4CCOCC4)c3c2c1`, the growth inhibition in assay [1] is -5.79%; in assay [2], -12%. In assay [3], the viability increase was -0.17%. Moreover, the viability in assay [4] was 103%; in assay [5], 97.7%. Further, the inhibition in assay [6] is 1.15%. For the same compound, in assay [7], the RAM network inhibition is 5.06%.

As for `O=C(O)C1C(c2ccccc2)C(C(=O)OCc2ccco2)C1c1ccccc1` (stereo unspecified), the results for the growth inhibition in assay [1] and in assay [2] were -15.4% and -14.6%, respectively. In assay [3], the viability increase is -3.32%. The viability is 89.5% in assay [4] and 88.3% in assay [5]. For the same compound, the inhibition in assay [6] was 0.645%. In assay [7], the RAM network inhibition was 6.05%.

With `O=C1N=C(N2CCOCC2)SC1=C1CCCCC1`, the growth inhibition is -8.5% in assay [1] and -2.34% in assay [2]. Further, in assay [3], the viability increase was -2.09%. Also, the viability in assay [4] is 98%; in assay [5], 97.1%. Moreover, in assay [6], the inhibition was 1.17%. Moreover, the RAM network inhibition in assay [7] is 1.84%.

As to `CCNc1ccc(C(=O)OCC)cc1NC(=O)c1cccc(N(C)C)c1`, the values for the growth inhibition in assay [1] and in assay [2] were -8.58% and 2.37%, respectively. Further, the viability increase in assay [3] was -5.51%. The viability is 18.4% (active) in assay [4] and 19.1% (active) in assay [5]. For the same compound, the inhibition in assay [6] is 0.385%. For the same compound, the RAM network inhibition in assay [7] was 2.72%.

With `COC(=O)/C=C/S(=O)(=O)c1ccc(NC(C)=O)cc1`, the growth inhibition in assay [1] was -15.3%; in assay [2], 0.685%. Moreover, the viability increase in assay [3] was -8.44%. Moreover, the viability in assay [4] is 88.3%; in assay [5] it was 85.4%. In addition, in assay [6], the inhibition was 0.565%. The RAM network inhibition in assay [7] was 7.25%.

Take `O=C(CCCN1C(=O)CSc2ncccc21)N1CCN(Cc2ccccc2)CC1`: the growth inhibition in assay [1] is -1.92%; in assay [2] it was -2.68%. For the same compound, in assay [3], the viability increase was -2.06%. Also, the viability is 92.4% in assay [4] and 91.7% in assay [5]. Further, the inhibition in assay [6] was 2.33%. Further, the RAM network inhibition in assay [7] was 2.55%.

Regarding `COC(=O)c1ccc(OCC(O)CN2CCC(C)CC2)cc1` (stereo unspecified), the growth inhibition was -2.79% in assay [1] and -3.85% in assay [2]. Also, the viability increase in assay [3] was -2.26%. Also, the results for the viability in assay [4] and in assay [5] were 92.3% and 94.1%, respectively. The inhibition in assay [6] was 0.835%. For the same compound, the RAM network inhibition in assay [7] was 4.68%.
